# Screening data from PubChem BioAssay.
# In the library only some 4.2% were active in any assay of this set; here they are far more common.
# GalR3 antagonist – blocks the human galanin receptor 3 | inhibition, % at 3 µM | actives 0.44% (n = 360,000) | O60755 | HEK293 GalR3-CNG cAMP membrane potential fluorescence; galR3 body fused to GalR1 C-terminus;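 active = inhibition above the screen-wide average plus 3 SD, cut at about 13% in these data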;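 also: forskolin and galanin both at EC90 stimulate the cells; cAMP rise reported by CNG channel membrane potential dye signal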
# Target sequence (O60755 1-299 limits assumed): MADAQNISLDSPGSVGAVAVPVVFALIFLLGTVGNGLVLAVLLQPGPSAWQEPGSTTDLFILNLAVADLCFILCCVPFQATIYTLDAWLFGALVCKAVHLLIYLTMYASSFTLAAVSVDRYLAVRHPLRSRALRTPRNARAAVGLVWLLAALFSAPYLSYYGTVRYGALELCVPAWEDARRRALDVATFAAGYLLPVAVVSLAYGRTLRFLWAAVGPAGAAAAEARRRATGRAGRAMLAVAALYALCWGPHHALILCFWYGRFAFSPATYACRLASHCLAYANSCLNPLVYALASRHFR
# TAAR1 agonist – human TAAR1 agonism; Q96RJ0; CHO RD-HGA16 TAAR1, Fluo-8 calcium fluorescence; vehicle wells 0%, saturating PEA agonist 100%; activation, % at 3 µM; actives 0.99% (n = 360,000);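 active = activation above the mean activation of all test compounds in the run plus 3 SD, cut at about 38% in these data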
# Target sequence (Q96RJ0 whole entry, looked up): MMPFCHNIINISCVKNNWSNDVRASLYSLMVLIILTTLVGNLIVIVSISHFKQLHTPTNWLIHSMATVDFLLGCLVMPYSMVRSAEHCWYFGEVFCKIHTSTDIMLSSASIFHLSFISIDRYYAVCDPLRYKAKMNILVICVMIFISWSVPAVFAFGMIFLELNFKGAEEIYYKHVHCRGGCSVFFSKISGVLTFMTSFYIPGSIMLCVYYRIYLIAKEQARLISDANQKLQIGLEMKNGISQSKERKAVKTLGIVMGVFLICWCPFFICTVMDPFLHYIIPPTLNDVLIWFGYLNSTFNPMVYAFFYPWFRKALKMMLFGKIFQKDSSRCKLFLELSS
#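 Test system: RD-HGA16 (CHO) cells co-expressing Gα16 and hTAAR1 | Doses: Single dose, 3 µM | Schedule: 17-24 h seeding, 75 min 37 °C dye, 30 min RT | Evaluation: % activation from peak over basal fluorescence ratio, DMSO-to-PEA scaled | Technique: Kinetic Fluo-8 calcium fluorescence | Benchmarks: Low control DMSO, high control PEA (EC100)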
# TAAR1 antag – antagonists of human TAAR1; Q96RJ0; CHO RD-HGA16 TAAR1, Fluo-8 calcium fluorescence, antagonist; inhibition, % at 3 µM; actives 1.5% (n = 360,000); AID 624466;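 active = inhibition above a per-plate cutoff, the mean inhibition of test compounds on that plate plus 3 SD, cut at about 49% in these data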
#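 test system = CHO RD-HGA16 cells bearing hTAAR1 | replication = singlicate | controls = DMSO-only wells and EC80 β-PEA-stimulated wells | reagent = EC80 β-phenethylamine stimulus | read-out basis = percent inhibition of PEA-evoked calcium signal, max/basal emission ratio | schedule = seeding 17-24 h prior, 75-min 37 °C, 30-min RT dye loading | signal = kinetic Fluo-8 calcium fluorescence measurement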
# OX1R antag-1 – blocks the human orexin 1 receptor; inhibition, % at 6.6 µM; OX1R-expressing cells, FRET antagonist read-out; AID 485270; actives 1.8% (n = 330,000); in the data active = inhibition mostly above about 38%, no sharp cut-off; inactive = mostly below about 40%
# CHO parental Ca – counter-screen: ATP calcium response change in parental CHO cells; inhibition, % at 5.6 µM; AID 463079; actives 0.63% (n = 330,000); parental CHO-K1, ATP-induced calcium, Fluo-8 fluorescence;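 active = inhibition above that plate's mean sample inhibition plus 3 SD, cut at about 26% in these data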
#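 test system = CHO parental line | reagent = ATP stimulus | measured by = intracellular calcium via Fluo-8 no-wash fluorescent dye | control set = ATP and no-ATP DMSO wells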
# OX1R antag-2 – human HCRTR1 antagonism | O43613 | CHO/OX1R cells, Fluo-8 calcium fluorescence, orexin A | inhibition, % at 5 µM | actives 0.43% (n = 330,000) | AID 434989;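 active = inhibition above its plate's threshold, mean inhibition of all tested compounds on the plate plus 3 SD, cut at about 37% in these data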
# TAAR1 ag confirm – human TAAR1 agonism, confirmed | shares compounds with TAAR1 agonist | CHO RD-HGA16 TAAR1, Fluo-8 calcium fluorescence; scaled: DMSO 0%, maximal phenethylamine 100% | activation, % at 3 µM | actives 82% (n = 2,400) | AID 651783;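 active = activation above a cutoff set at the run's mean compound activation plus 3 SD, cut at about 39% in these data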
# Ga16 nonsel ag – nonselective agonist in parental cells, TAAR1 agonist counter-screen | CHO-Ga16 parental, Fluo-8 calcium fluorescence; normalized to maximal ATP response, DMSO zero | activation, % at 3 µM | actives 50% (n = 2,400) | AID 651787 | shares compounds with TAAR1 agonist;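 active = activation above the run cutoff, the mean activation over all tested wells plus 3 SD, cut at about 12% in these data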
# TAAR1 desens – human TAAR1 agonist that also desensitizes the receptor; shares compounds with TAAR1 agonist; inhibition, % at 3 µM; CHO RD-HGA16 hTAAR1, Fluo-8 calcium, beta-PEA response inhibition; actives 46% (n = 2,400);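 active = inhibition above the run cutoff, the mean inhibition of all test compounds plus 3 SD, cut at about 49% in these data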;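 also: beta-PEA stimulus applied at its EC80; loss of beta-PEA calcium signal after compound pretreatment read as receptor desensitization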
# Ga16 nonsel ant – nonselective Ga16 antagonist in TAAR1 agonist counter-screen; actives 39% (n = 2,400); CHO-Ga16 ATP-induced calcium, Fluo-8 fluorescence; inhibition, % at 3 µM; shares compounds with TAAR1 agonist;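 active = inhibition above the plate's mean compound inhibition plus 3 SD, computed per plate, cut at about 22% in these data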
# A number is an active result; i = inactive; nt = not tested or not shown.
SMILES,GalR3 antagonist,TAAR1 agonist,TAAR1 antag,OX1R antag-1,CHO parental Ca,OX1R antag-2,TAAR1 ag confirm,Ga16 nonsel ag,TAAR1 desens,Ga16 nonsel ant
O=C(c1ccc(CN2CCc3ccccc3C2)cc1)N1CCc2ccccc2C1,i,67,i,i,i,i,64,i,i,i
COc1ccc2cc(C(=O)N/N=C/c3sc4ccccc4c3O)ccc2c1,i,108,i,i,i,i,49,57,i,53
CC(C)c1c(C(=O)N/N=C/c2ccc(C(F)(F)F)cc2)nnn1-c1nonc1N,i,150,79,i,i,i,120,89,80,39
CC(=O)c1c(C)[nH]c(C(=O)OCc2nnc(-c3ccc([N+](=O)[O-])cc3)o2)c1C,i,48,i,i,i,i,i,i,i,i
Cc1cc(NC(=O)C2CCCC2)n(-c2nc3ccccc3[nH]2)n1,i,56.3,i,i,i,i,i,i,i,i
COc1ccc(Cl)cc1C(=O)Nn1cnc2ccccc2c1=O,i,i,i,i,i,i,nt,nt,nt,nt
Cc1cccc(C(=O)NC(=S)NNC(=O)Cc2ccccc2)c1,i,119,64,i,i,i,121,89,74,45
CCC(=O)Nc1ccc(C(=O)Nc2ccc(Br)cc2F)cc1,i,75,83,i,i,i,i,i,i,i
CC1(c2ccc(OC(F)F)cc2)NC(=O)N(/N=C/c2c(O)ccc3ccccc23)C1=O (stereo not drawn),i,64,54,i,i,i,68,48,73,59
Cc1cc(C(=O)CSc2nnnn2C)c(C)n1CCc1ccc(F)cc1,i,44,i,i,i,i,63,i,i,i
CCCCCCCCCCCCC/C=C/[C@@H](O)[C@@H](N)CO,i,39,i,i,i,i,83,65,i,23
COCCn1c(C)cc(C(=O)CSc2nc(C)cc(C)c2C#N)c1C,i,i,i,i,i,i,nt,nt,nt,nt
COc1ccccc1N1CCN(C(=O)C2CCN(C(=O)c3cccc(Cl)c3)CC2)CC1,i,i,i,i,i,i,nt,nt,nt,nt
COc1cc(NC(=O)c2ccc(C)cc2)ccc1NC(=O)c1cc2ccccc2o1,i,i,i,i,i,i,nt,nt,nt,nt
c1ccc2c(c1)Cn1c-2nc2ccccc21,i,i,i,i,i,i,nt,nt,nt,nt
Cc1cc(C(=O)OCC(=O)Nc2cc(S(=O)(=O)N(C)C)ccc2C)c(C)o1,i,i,i,i,i,i,nt,nt,nt,nt
O=C1/C(=C\c2cccc(O)c2O)SC(=S)N1Cc1ccccc1,i,50,i,i,i,i,i,18,i,29
O=c1oc2ccccc2n1Cc1cccc(Cl)c1,i,i,i,i,i,i,nt,nt,nt,nt
CC1CCCCN1C(=O)C1CCCN(S(=O)(=O)c2cccc3nsnc23)C1 (stereo not drawn),i,i,i,i,i,i,nt,nt,nt,nt
COc1ccc(NC(=O)COc2ccccc2C(N)=O)cc1S(=O)(=O)N1CCCCC1,i,i,i,nt,nt,nt,nt,nt,nt,nt
COc1cc(C(=O)Nc2cccc(-n3cnnn3)c2)cc(OC)c1OC,i,i,i,i,i,i,nt,nt,nt,nt
O=C(COC(=O)c1cc[n+]([O-])cc1)Nc1ccc(SC(F)F)cc1,i,i,i,i,i,i,nt,nt,nt,nt
COc1cc(OC)cc(C(=O)Nc2cccc(NC(C)=O)c2)c1,i,i,i,i,i,i,nt,nt,nt,nt
CC(=O)c1c(C)[nH]c(C(=O)OCC(=O)NNC(=O)c2ccc([N+](=O)[O-])cc2)c1C,i,i,i,i,i,i,nt,nt,nt,nt
COc1ccc(N(C)S(=O)(=O)c2cccc(C(=O)NC3CCC(C)CC3)c2)cc1 (stereo not drawn),i,i,i,i,i,i,nt,nt,nt,nt
SMILES,GalR3 antagonist,TAAR1 agonist,TAAR1 antag,OX1R antag-1,CHO parental Ca,OX1R antag-2,TAAR1 ag confirm,Ga16 nonsel ag,TAAR1 desens,Ga16 nonsel ant
Cc1cc(C2=NNC(=NCCc3ccccc3)SC2)c(C)n1CC1CCCO1 (stereo not drawn),i,83,68,i,i,i,85,i,57,i
CCCCCCCOC(=O)C[N+](C)(C)CCOC1CC2CCC1(C)C2(C)C (stereo not drawn),i,56,i,nt,nt,nt,74,38,i,35
C=CCn1c(SCC(=O)Nc2ccccc2C)nc2sc(C)c(C)c2c1=O,i,i,i,i,i,i,nt,nt,nt,nt
CC(C)[C@H](NC(=O)c1ccccc1)C(=O)N1CCC[C@H]1C(=O)NCCc1ccccc1Cl,i,80,83,nt,nt,nt,96,i,93,i
O=C1C(Oc2ccccc2)C(c2ccc3c(c2)OCO3)N1CCc1ccc(F)cc1 (stereo not drawn),i,i,i,i,i,i,nt,nt,nt,nt
O=C(Nc1ccc2c(c1)OCO2)c1cc2n(n1)C(C(F)(F)F)CC(c1ccccc1)N2 (stereo not drawn),i,i,i,i,i,i,nt,nt,nt,nt
CCOc1ccc(/C(C)=N/NC(=O)c2nnn(-c3nonc3N)c2-c2cccs2)cc1,i,119,i,i,i,i,117,88,i,i
Cc1ccc(N=Nc2ccc(O)c3ncccc23)cc1,i,63,82,i,59,i,i,i,i,51
Cc1cc(NC(=O)c2ccccc2)n(-c2nc3ccccc3[nH]2)n1,i,i,i,i,i,i,nt,nt,nt,nt
Oc1c(C=Nc2cccc3cccnc23)sc2ccccc12,i,130,94,i,49,99,39,69,58,69
Cc1cc(C(=O)CSc2nnnn2-c2ccccc2)c(C)n1CC1CCCO1 (stereo not drawn),i,i,i,i,i,i,nt,nt,nt,nt
COc1ccc(C(CCN2CCCCC2)c2c(OC)cc(OC)c3c(-c4ccccc4)cc(=O)oc23)cc1 (stereo not drawn),i,68,i,i,i,i,66,42,53,48
Cc1sc2ncnc(NCC3(N4CCOCC4)CCCCC3)c2c1C,i,i,i,i,i,i,nt,nt,nt,nt
CC(C)NC(=O)C1CCN(S(=O)(=O)c2ccc(N3CCCC3=O)cc2)CC1,i,i,i,i,i,i,nt,nt,nt,nt
O=C(NNC(=O)c1ccc2ncccc2c1)c1ccc(Cl)cc1,i,i,i,i,i,i,nt,nt,nt,nt
c1ccc(CN(CC2=NCCN2)c2ccccc2)cc1,i,66,i,i,i,i,92,i,67,i
CC(C)NC(=O)C1CCN(C(=O)c2ccc(-c3ccccc3)cc2)CC1,i,i,i,i,i,i,nt,nt,nt,nt
COC(=O)c1ccc(NC(=O)COC(=O)CCC2CCCC2)cc1,i,i,i,i,i,i,nt,nt,nt,nt
